Results published in ChEMBL document CHEMBL3739271, “Synthesis and evaluation of a series of resveratrol analogues as potent anti-cancer agents that target tubulin” (2015).
The source made the active and inactive calls. The rule behind the calls is not given here.

Key:
CCRF-CEM = experiment: Cytotoxicity against human CCRF-CEM cells by SRB assay; format: functional
Procedure, shortened: (§1)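 NCI 60 human tumor cell line panel, sulforhodamine B (SRB) protein-stain read-out. Compounds were first screened at a single dose of 10^-5 M, and selected compounds were then tested in a five-dose format. GI50 is the drug concentration giving a 50% reduction in net protein increase relative to control cells.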

[1] = Cytotoxicity against human HL-60(TB) cells by SRB assay; format: functional
Procedure, shortened: (§2)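 NCI 60-cell-line panel using sulforhodamine B protein stain. Initial single-dose screen at 10^-5 M, then five-dose testing. GI50 is the drug concentration giving a 50% reduction in net protein increase relative to control cells.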

K562 = experiment: Cytotoxicity against human K562 cells by SRB assay; format: functional; procedure, shortened: as §1
[2] = Cytotoxicity against human MOLT4 cells by SRB assay; format: functional; conditions: MOLT-4; procedure, shortened: as §1
[3] = Cytotoxicity against human RPMI8226 cells by SRB assay; format: functional; conditions: RPMI-8226; procedure, shortened: as §1
SR = experiment: Cytotoxicity against human SR cells by SRB assay; format: functional; procedure, shortened: as §1
A549 = experiment: Cytotoxicity against human A549 cells by SRB assay; format: functional; procedure, shortened: as §1
[4] = Cytotoxicity against human HOP62 cells by SRB assay; format: functional; conditions: HOP-62; procedure, shortened: as §1
[5] = Cytotoxicity against human HOP92 cells by SRB assay; format: functional; conditions: HOP-92; procedure, shortened: as §1
NCI-H23 = experiment: Cytotoxicity against human NCI-H23 cells by SRB assay; format: functional; procedure, shortened: as §1
NCI-H522 = experiment: Cytotoxicity against human NCI-H522 cells by SRB assay; format: functional; procedure, shortened: as §1
[6] = Cytotoxicity against human COLO205 cells by SRB assay; format: functional; conditions: COLO 205; procedure, shortened: as §1
[7] = Cytotoxicity against human HCC2998 cells by SRB assay; format: functional; conditions: HCC 2998; procedure, shortened: as §1
[8] = Cytotoxicity against human HCT116 cells by SRB assay; format: functional; conditions: HCT-116; procedure, shortened: as §1
[9] = Cytotoxicity against human HCT15 cells by SRB assay; format: functional; conditions: HCT-15; procedure, shortened: as §1
HT-29 = experiment: Cytotoxicity against human HT-29 cells by SRB assay; format: functional; procedure, shortened: as §1
KM12 = experiment: Cytotoxicity against human KM12 cells by SRB assay; format: functional; procedure, shortened: as §1
[10] = Cytotoxicity against human SW620 cells by SRB assay; format: functional; conditions: SW-620; procedure, shortened: as §1
[11] = Cytotoxicity against human SF268 cells by SRB assay; format: functional; conditions: SF-268; procedure, shortened: as §1
[12] = Cytotoxicity against human SF295 cells by SRB assay; format: functional; conditions: SF-295; procedure, shortened: as §1
[13] = Cytotoxicity against human SF539 cells by SRB assay; format: functional; conditions: SF-539; procedure, shortened: as §1
[14] = Cytotoxicity against human SNB19 cells by SRB assay; format: functional; conditions: SNB-19; procedure, shortened: as §1
[15] = Cytotoxicity against human SNB75 cells by SRB assay; format: functional; conditions: SNB-75; procedure, shortened: as §1
U-251 = experiment: Cytotoxicity against human U251 cells by SRB assay; format: functional; procedure, shortened: as §1
[16] = Cytotoxicity against human LOXIMVI cells by SRB assay; format: functional; conditions: LOX IMVI; procedure, shortened: as §2
M14 = experiment: Cytotoxicity against human M14 cells by SRB assay; format: functional; procedure, shortened: as §1
MDA-MB-435 = experiment: Cytotoxicity against human MDA-MB-435 cells by SRB assay; format: functional; procedure, shortened: as §1
SK-MEL-28 = experiment: Cytotoxicity against human SK-MEL-28 cells by SRB assay; format: functional; procedure, shortened: as §1
SK-MEL-5 = experiment: Cytotoxicity against human SK-MEL-5 cells by SRB assay; format: functional; procedure, shortened: as §1
[17] = Cytotoxicity against human IGROV1 cells by SRB assay; format: functional; conditions: IGROV-1; procedure, shortened: as §2
[18] = Cytotoxicity against human OVCAR3 cells by SRB assay; format: functional; conditions: OVCAR-3; procedure, shortened: as §1
[19] = Cytotoxicity against human OVCAR4 cells by SRB assay; format: functional; conditions: OVCAR-4; procedure, shortened: as §1
NCI/ADR-RES = experiment: Cytotoxicity against human NCI/ADR-RES cells by SRB assay; format: functional; procedure, shortened: as §1
[20] = Cytotoxicity against human SKOV3 cells by SRB assay; format: functional; conditions: SK-OV-3; procedure, shortened: as §1
786-0 = experiment: Cytotoxicity against human 786-0 cells by SRB assay; format: functional; procedure, shortened: as §1
A498 = experiment: Cytotoxicity against human A498 cells by SRB assay; format: functional; procedure, shortened: as §1
ACHN = experiment: Cytotoxicity against human ACHN cells by SRB assay; format: functional; procedure, shortened: as §1
CAKI-1 = experiment: Cytotoxicity against human CAKI-1 cells by SRB assay; format: functional; procedure, shortened: as §1
[21] = Cytotoxicity against human UO31 cells by SRB assay; format: functional; conditions: UO-31; procedure, shortened: as §1
MCF7 = experiment: Cytotoxicity against human MCF7 cells by SRB assay; format: functional; procedure, shortened: as §1
MDA-MB-231 = experiment: Cytotoxicity against human MDA-MB-231 cells by SRB assay; format: functional; procedure, shortened: as §1
[22] = Cytotoxicity against human Hs578T cells by SRB assay; format: functional; conditions: Hs-578T; procedure, shortened: as §1
MDA-MB-468 = experiment: Cytotoxicity against human MDA-MB-468 cells by SRB assay; format: functional; procedure, shortened: as §1
MV4-11 [23] = experiment: Anti-leukemia activity against human MV4-11 cells after 48 hrs by Annexin-V staining; format: functional; conditions: MV4-11, 48 h, read-out: LD50 (the source's name)
Procedure, shortened: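 MV4-11 AML cells exposed to increasing compound concentrations for 24 and 48 h. Viability measured by Annexin V/7-AAD staining and expressed as percent Annexin V-/7-AAD- cells relative to control. N = 5, error bars SD. LD50 values derived from these curves.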

SK-MEL-2 = experiment: Cytotoxicity against human SK-MEL-2 cells by SRB assay; format: functional; procedure, shortened: as §1
[24] = Cytotoxicity against human UACC62 cells by SRB assay; format: functional; conditions: UACC-62; procedure, shortened: as §1
MV4-11 [25] = experiment: Inhibition of alpha-tubulin polymerization in human MV4-11 cells at 25 to 100 nM after 2 hrs by Western blotting; format: cell-based
Procedure, shortened: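 MV4-11 cells treated for 2 hours at 25, 50 and 100 nM. Microtubule polymerization then assessed by immunoblot.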

SMILES: COc1ccc(/C=C(/C#N)c2ccc(OC)c(OC)c2)cc1O
- GI50 (CCRF-CEM): 40 nM
- GI50 [1]: 30 nM
- GI50 (K562): 30 nM
- GI50 [2]: 70 nM
- GI50 [3]: 50 nM
- GI50 (SR): 30 nM
- GI50 (A549): 250 nM
- GI50 [4]: 30 nM
- GI50 [5]: 860 nM
- GI50 (NCI-H23): 80 nM
- GI50 (NCI-H522): 10 nM
- GI50 [6]: 1260 nM
- GI50 [7]: 170 nM
- GI50 [8]: 30 nM
- GI50 [9]: 30 nM
- GI50 (HT-29): 620 nM
- GI50 (KM12): 40 nM
- GI50 [10]: 40 nM
- GI50 [11]: 80 nM
- GI50 [12]: 580 nM
- GI50 [13]: 20 nM
- GI50 [14]: 40 nM
- GI50 [15]: 20 nM
- GI50 (U-251): 50 nM
- GI50 [16]: 70 nM
- GI50 (M14): 20 nM
- GI50 (MDA-MB-435): < 10 nM
- GI50 (SK-MEL-28): 1270 nM
- GI50 (SK-MEL-5): 50 nM
- GI50 [17]: 70 nM
- GI50 [18]: 20 nM
- GI50 [19]: 1070 nM
- GI50 (NCI/ADR-RES): 20 nM
- GI50 [20]: 50 nM
- GI50 (786-0): 240 nM
- GI50 (A498): 20 nM
- GI50 (ACHN): 90 nM
- GI50 (CAKI-1): 420 nM
- GI50 [21]: 90 nM
- GI50 (MCF7): 30 nM
- GI50 (MDA-MB-231): 50 nM
- GI50 [22]: 30 nM
- GI50 (MDA-MB-468): 40 nM
- CC50 (MV4-11 [23]): 409 nM

SMILES: COc1ccc(/C=C(\C#N)c2cc(OC)c(OC)c(OC)c2)cc1O
- GI50 (CCRF-CEM): < 10 nM
- GI50 [1]: < 10 nM
- GI50 (K562): < 10 nM
- GI50 [2]: < 10 nM
- GI50 [3]: < 10 nM
- GI50 (SR): < 10 nM
- GI50 (A549): < 10 nM
- GI50 [4]: < 10 nM
- GI50 [5]: < 10 nM
- GI50 (NCI-H23): < 10 nM
- GI50 (NCI-H522): < 10 nM
- GI50 [6]: 2990 nM
- GI50 [7]: 20 nM
- GI50 [8]: < 10 nM
- GI50 [9]: < 10 nM
- GI50 (HT-29): 3180 nM
- GI50 (KM12): < 10 nM
- GI50 [10]: < 10 nM
- GI50 [11]: < 10 nM
- GI50 [12]: 50 nM
- GI50 [13]: < 10 nM
- GI50 [14]: < 10 nM
- GI50 [15]: < 10 nM
- GI50 (U-251): 10 nM
- GI50 [16]: < 10 nM
- GI50 (M14): < 10 nM
- GI50 (MDA-MB-435): < 10 nM
- GI50 (SK-MEL-2): < 10 nM
- GI50 (SK-MEL-28): 1010 nM
- GI50 (SK-MEL-5): < 10 nM
- GI50 [24]: < 10 nM
- GI50 [17]: < 10 nM
- GI50 [18]: < 10 nM
- GI50 [19]: < 10 nM
- GI50 (NCI/ADR-RES): < 10 nM
- GI50 [20]: 10 nM
- GI50 (786-0): < 10 nM
- GI50 (A498): < 10 nM
- GI50 (ACHN): < 10 nM
- GI50 (CAKI-1): 30 nM
- GI50 [21]: < 10 nM
- GI50 (MCF7): < 10 nM
- GI50 (MDA-MB-231): < 10 nM
- GI50 [22]: < 10 nM
- GI50 (MDA-MB-468): < 10 nM
- CC50 (MV4-11 [23]): 38.6 nM
- inhibition (MV4-11 [25]): Active
